The record followed here is ChEMBL document CHEMBL4371052, “Diarylcarbonates are a new class of deubiquitinating enzyme inhibitor” (Bioorg Med Chem Lett, 2019).

Active and inactive are the calls of the source. The rule behind the calls is not given here.

The target in test [1] is Sentrin-specific protease 6 (Homo sapiens) (UniProt Q9GZR1). Nature of the test: Inhibition of recombinant His6-tagged SENP6 catalytic domain (628 to 1112 residues) (unknown origin) at 1 to 25 uM using SUMO2-modified RanGap1 as substrate preincubated for 30 mins followed by substrate addition and measured after 10 mins by Western blot analysis. In outline:
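His6-SENP6 catalytic domain (aa 628-1112, 200 nM) treated with inhibitor 30 min at room temperature; SUMOylated His6-RanGap1 (aa 418-588, 3 μM) then added for 10 min at 37 °C; quenched in Laemmli buffer, SDS-PAGE, anti-His6 immunoblot.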
Background: A western blot detects proteins with antibodies after separation by electrophoresis.

For another test, the system named is Ficin (Ficus carica). The experiment in a line: Inhibition of fig ficin at 100 uM using Z-Arg-AMC as substrate preincubated for 30 mins followed by substrate addition by fluorescence assay.
For test [2], the species on record is Homo sapiens. Nature of the test: Inhibition of deubiquitinase in HEK293T cells expressing N-terminal HA-tagged ubiquitin assessed as stabilization of HMW-Ub proteins by measuring half life at 250 uM after 2 hrs by Western blot analysis. Type of test: cell-based.
The next test has as its target T1, Papain (Carica papaya) (UniProt P00784).
T1 sequence (whole entry): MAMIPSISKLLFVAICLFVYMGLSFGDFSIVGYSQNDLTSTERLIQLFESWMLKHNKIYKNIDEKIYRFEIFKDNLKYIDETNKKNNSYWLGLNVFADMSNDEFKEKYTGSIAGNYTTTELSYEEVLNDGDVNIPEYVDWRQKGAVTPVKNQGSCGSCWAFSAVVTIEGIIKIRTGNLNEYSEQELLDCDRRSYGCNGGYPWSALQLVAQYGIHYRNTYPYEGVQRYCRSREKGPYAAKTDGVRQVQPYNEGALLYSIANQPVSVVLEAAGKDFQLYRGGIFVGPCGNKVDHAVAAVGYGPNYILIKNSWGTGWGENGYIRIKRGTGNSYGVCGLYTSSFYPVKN
The experiment in a line: Inhibition of papaya papain at 100 uM using Z-Arg-AMC as substrate preincubated for 30 mins followed by substrate addition by fluorescence assay. In outline: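 Enzyme (papain or ficin) preincubated 30 min with inhibitor at 100 μM, then Z-Arg-AMC substrate added at 300 μM; AMC release followed.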

The nature of test [3]: Inhibition of deubiquitinase in HEK293T cells assessed as stabilization of K48-linked HMW-Ub protein by Western blot analysis. Type of test: cell-based, Homo sapiens.
In test [4] the target is Ubiquitin carboxyl-terminal hydrolase 9X (Homo sapiens) (UniProt Q93008). Nature of the test: Inhibition of USP9x in human K562 cells assessed as decrease in Bcr-Abl expression at 50 uM measured after 2 hrs by Western blot analysis. Type of test: cell-based. An outline of the steps: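 K562 cells treated with 50 μM compound for 2 h. Lysates were sonicated in SDS, and Bcr-Abl was immunoblotted with anti-Abl antibody.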
Sequence of Ubiquitin carboxyl-terminal hydrolase 9X (Homo sapiens) (Q93008 whole entry, the tested form may be a part): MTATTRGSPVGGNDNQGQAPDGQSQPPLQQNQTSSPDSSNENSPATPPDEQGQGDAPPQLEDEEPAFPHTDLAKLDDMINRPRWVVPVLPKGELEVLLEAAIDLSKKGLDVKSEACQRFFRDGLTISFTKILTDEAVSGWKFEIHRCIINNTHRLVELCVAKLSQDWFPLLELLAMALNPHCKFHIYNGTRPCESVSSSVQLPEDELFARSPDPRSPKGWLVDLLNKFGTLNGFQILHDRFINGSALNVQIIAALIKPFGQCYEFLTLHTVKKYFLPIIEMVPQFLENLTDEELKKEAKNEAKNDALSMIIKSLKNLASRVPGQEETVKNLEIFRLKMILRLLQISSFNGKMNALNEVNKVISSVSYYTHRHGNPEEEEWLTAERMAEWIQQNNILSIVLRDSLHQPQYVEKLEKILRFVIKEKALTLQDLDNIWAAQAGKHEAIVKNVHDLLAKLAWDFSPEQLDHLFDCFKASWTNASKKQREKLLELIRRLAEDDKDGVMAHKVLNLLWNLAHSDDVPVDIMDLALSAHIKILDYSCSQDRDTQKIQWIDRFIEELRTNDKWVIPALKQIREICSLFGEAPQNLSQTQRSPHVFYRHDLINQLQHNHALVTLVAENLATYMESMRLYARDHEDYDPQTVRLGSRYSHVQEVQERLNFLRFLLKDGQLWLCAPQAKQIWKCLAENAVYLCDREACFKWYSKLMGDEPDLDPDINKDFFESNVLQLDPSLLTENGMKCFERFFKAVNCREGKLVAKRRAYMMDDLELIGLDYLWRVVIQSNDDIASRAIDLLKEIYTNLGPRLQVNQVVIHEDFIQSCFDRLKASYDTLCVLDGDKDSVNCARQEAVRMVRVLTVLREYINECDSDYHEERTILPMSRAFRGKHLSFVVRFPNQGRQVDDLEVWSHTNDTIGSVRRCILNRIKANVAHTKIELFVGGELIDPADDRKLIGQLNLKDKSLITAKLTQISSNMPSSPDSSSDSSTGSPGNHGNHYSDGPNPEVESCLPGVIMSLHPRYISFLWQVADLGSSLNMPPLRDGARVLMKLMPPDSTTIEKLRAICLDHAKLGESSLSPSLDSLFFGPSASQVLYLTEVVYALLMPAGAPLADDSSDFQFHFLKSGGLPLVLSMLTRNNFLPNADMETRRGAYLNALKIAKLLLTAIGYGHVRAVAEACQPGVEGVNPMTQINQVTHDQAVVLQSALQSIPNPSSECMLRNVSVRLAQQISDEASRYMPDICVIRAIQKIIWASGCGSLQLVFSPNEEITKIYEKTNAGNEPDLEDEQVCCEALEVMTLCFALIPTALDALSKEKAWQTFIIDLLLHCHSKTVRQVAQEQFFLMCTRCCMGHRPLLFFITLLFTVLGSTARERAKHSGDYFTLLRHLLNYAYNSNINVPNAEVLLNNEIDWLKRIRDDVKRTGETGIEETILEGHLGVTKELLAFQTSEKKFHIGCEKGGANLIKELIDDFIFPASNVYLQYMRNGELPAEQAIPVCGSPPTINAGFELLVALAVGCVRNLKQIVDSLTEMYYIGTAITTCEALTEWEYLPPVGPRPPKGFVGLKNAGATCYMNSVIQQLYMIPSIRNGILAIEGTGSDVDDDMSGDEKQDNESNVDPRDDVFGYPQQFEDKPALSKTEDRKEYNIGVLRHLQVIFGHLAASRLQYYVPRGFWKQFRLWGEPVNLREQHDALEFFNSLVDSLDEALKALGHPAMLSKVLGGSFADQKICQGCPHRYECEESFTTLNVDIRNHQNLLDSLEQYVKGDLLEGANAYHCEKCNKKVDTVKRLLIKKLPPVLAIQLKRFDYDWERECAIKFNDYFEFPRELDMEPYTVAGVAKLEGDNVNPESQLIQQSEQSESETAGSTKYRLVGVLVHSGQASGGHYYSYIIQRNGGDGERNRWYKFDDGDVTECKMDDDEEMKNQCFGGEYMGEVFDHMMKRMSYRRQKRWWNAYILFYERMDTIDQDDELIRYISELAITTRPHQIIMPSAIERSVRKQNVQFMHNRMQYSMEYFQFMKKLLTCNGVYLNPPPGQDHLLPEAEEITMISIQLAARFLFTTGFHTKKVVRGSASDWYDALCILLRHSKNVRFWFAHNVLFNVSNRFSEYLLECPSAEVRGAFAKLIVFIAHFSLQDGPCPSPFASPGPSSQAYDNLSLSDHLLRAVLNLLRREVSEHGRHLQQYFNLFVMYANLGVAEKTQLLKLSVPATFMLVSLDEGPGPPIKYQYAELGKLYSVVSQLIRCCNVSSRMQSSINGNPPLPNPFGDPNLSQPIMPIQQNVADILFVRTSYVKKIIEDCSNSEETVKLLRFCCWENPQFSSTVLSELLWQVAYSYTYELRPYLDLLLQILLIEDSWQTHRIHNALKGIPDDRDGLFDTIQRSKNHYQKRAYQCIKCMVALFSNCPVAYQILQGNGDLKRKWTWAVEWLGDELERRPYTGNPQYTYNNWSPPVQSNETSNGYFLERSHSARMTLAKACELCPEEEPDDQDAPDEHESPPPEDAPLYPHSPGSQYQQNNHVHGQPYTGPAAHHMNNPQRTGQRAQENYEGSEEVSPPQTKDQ

Test [5] is described as follows: Inhibition of deubiquitinase in HEK293T cells expressing N-terminal HA-tagged ubiquitin assessed as stabilization of HMW-Ub proteins after 2 hrs by Western blot analysis. Type of test: cell-based, Homo sapiens.
Test [6] is described as follows: Inhibition of deubiquitinase in COS1 cells expressing N-terminal HA-tagged ubiquitin assessed as stabilization of HMW-Ub proteins by Western blot analysis. Type of test: cell-based, Chlorocebus aethiops. In outline: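 HMW-Ub decomposition followed in lysates of Cos-1 cells expressing HA-Ub; EC50 from inhibition of HMW-Ub loss; mean ± s.e.m. of at least 3 independent experiments.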

For test [7], the target named is Ubiquitin carboxyl-terminal hydrolase 7 (Homo sapiens) (UniProt Q93009). Nature of the test: Inhibition of recombinant His6-tagged USP7 catalytic domain (unknown origin) assessed as association constant using Ub-AMC as substrate by fluorescence assay.
Sequence of Ubiquitin carboxyl-terminal hydrolase 7 (Homo sapiens) (Q93009 whole entry, looked up, the tested form may be a part): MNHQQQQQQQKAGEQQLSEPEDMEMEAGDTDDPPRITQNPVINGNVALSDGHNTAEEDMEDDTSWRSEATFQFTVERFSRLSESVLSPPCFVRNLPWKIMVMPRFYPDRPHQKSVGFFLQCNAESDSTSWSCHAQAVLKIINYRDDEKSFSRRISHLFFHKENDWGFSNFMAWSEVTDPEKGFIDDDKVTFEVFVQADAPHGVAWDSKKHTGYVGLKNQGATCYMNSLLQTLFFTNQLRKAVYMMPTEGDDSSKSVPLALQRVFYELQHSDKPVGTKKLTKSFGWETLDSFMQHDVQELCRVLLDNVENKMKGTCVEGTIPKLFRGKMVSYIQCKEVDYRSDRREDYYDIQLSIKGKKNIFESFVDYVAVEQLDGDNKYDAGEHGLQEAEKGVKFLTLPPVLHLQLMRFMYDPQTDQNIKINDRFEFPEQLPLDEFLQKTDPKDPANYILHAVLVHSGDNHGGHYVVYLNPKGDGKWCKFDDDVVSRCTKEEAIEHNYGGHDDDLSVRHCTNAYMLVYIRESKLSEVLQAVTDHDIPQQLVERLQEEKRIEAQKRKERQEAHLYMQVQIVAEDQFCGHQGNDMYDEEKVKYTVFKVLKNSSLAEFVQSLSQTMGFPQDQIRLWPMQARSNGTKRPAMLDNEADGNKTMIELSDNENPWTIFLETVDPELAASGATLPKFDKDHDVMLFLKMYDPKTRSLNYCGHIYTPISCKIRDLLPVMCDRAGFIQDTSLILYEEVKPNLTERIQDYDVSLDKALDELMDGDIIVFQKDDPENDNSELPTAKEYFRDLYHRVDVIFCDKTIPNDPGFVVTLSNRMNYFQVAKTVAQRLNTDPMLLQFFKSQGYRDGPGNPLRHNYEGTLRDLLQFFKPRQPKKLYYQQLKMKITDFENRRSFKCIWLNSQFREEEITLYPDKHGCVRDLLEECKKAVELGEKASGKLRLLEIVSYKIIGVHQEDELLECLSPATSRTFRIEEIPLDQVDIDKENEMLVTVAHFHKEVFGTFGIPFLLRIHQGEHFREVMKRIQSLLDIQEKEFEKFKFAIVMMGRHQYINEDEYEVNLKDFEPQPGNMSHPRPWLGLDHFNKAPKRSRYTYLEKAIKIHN
Test [8] concerns the target 26S proteasome (Homo sapiens) (UniProt Q99460+P49721+P20618+P28074+P28062+P28065+P28072+O00487+P25786+P25787+P25788+P25789+P28066+P60900+O14818+Q8TAA3+P40306+A5LHX3+P49720+P28070+Q99436+Q16186+P35998+P62191+P43686+P62333+P17980+P62195+Q13200+O43242+O00232+O00231+Q15008+P51665+Q9UNM6+P55036+P48556+P60896). The experiment in a line: Inhibition of 26S proteasome in HEK293T cells expressing GFP-fused Ub G76V mutant assessed as increase in GFP fluorescence. Type of test: cell-based. An outline of the steps:
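HEK 293T cells expressing G76V Ub-GFP, a fusion uncleavable by DUBs that reports ubiquitin-proteasome flux, treated with compound. GFP fluorescence was the read-out, with bortezomib as proteasome-inhibitor reference.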

Another test relates to K562. The experiment in a line: Inhibition of deubiquitinase in human K562 cells assessed as accumulation of K48-linked HMW-Ub protein at 50 uM measured after 2 hrs by Western blot analysis. Type of test: cell-based. In outline:
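K562 cells exposed to compound at 50 μM for 2 h; K48-linked ubiquitin accumulation read by immunoblotting.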

Test [9] concerns the target Ubiquitin carboxyl-terminal hydrolase 9X (Homo sapiens) (UniProt Q93008). Nature of the test: Inhibition of recombinant His6-tagged USP9x catalytic domain (unknown origin) assessed as association constant using Ub-AMC as substrate by fluorescence assay.
The subject of a further test is MCF7. Nature of the test: Cytotoxicity against human MCF7 cells assessed as decrease in cell viability treated every 24 hrs measured after 72 hrs by alamar blue assay. Type of test: functional, cell-based. An outline of the steps:
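MCF7 or B16/F10 cells dosed with compound every 24 h. Viable cells were quantified with Alamar Blue after 72 h.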
Background: The colour change of resazurin is a common sign of viable cells or microbes.

The species entered for test [10] is Homo sapiens. Nature of the test: Inhibition of deubiquitinase in HEK293T cells expressing N-terminal HA-tagged ubiquitin assessed as stabilization of HMW-Ub proteins by measuring half life at 500 uM after 2 hrs by Western blot analysis. Type of test: cell-based.
The species named for test [11] is Homo sapiens. The experiment in a line: Inhibition of deubiquitinase in HEK293T cells expressing N-terminal HA-tagged ubiquitin assessed as stabilization of HMW-Ub proteins at 25 uM after 2 hrs by Western blot analysis. Type of test: cell-based.
The species entered for test [12] is Homo sapiens. The experiment in a line: Inhibition of deubiquitinase in HEK293T cells expressing N-terminal HA-tagged ubiquitin assessed as stabilization of HMW-Ub proteins at 1 uM after 2 hrs by Western blot analysis. Type of test: cell-based.
The species named for test [13] is Homo sapiens. The experiment in a line: Inhibition of deubiquitinase in HEK293T cells expressing N-terminal HA-tagged ubiquitin assessed as stabilization of HMW-Ub proteins at 100 uM after 2 hrs by Western blot analysis. Type of test: cell-based.
The species entered for test [14] is Homo sapiens. The experiment in a line: Inhibition of deubiquitinase in HEK293T cells expressing N-terminal HA-tagged ubiquitin assessed as stabilization of HMW-Ub proteins at 30 uM after 2 hrs by Western blot analysis. Type of test: cell-based. In outline:
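Lysate of HEK 293T cells expressing HA-ubiquitin, incubated with inhibitor or DMSO vehicle at 37 °C for up to 2 h. Reactions quenched with reducing Laemmli buffer. Remaining high-molecular-weight ubiquitinated proteins assessed by SDS-PAGE and anti-HA immunoblot, relative to DMSO control at time 0. Duplicate runs.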

Test [15] addresses Ubiquitin carboxyl-terminal hydrolase 9X (Homo sapiens) (UniProt Q93008). The experiment in a line: Inhibition of recombinant human N-terminal His6-tagged USP9x assessed as association constant using Cy5-UbVME as substrate preincubated for 15 mins followed by substrate addition and measured after 7 mins by fluorescence assay.

Sequence of Sentrin-specific protease 6 (Homo sapiens) (Q9GZR1 whole entry, the tested form may be a part): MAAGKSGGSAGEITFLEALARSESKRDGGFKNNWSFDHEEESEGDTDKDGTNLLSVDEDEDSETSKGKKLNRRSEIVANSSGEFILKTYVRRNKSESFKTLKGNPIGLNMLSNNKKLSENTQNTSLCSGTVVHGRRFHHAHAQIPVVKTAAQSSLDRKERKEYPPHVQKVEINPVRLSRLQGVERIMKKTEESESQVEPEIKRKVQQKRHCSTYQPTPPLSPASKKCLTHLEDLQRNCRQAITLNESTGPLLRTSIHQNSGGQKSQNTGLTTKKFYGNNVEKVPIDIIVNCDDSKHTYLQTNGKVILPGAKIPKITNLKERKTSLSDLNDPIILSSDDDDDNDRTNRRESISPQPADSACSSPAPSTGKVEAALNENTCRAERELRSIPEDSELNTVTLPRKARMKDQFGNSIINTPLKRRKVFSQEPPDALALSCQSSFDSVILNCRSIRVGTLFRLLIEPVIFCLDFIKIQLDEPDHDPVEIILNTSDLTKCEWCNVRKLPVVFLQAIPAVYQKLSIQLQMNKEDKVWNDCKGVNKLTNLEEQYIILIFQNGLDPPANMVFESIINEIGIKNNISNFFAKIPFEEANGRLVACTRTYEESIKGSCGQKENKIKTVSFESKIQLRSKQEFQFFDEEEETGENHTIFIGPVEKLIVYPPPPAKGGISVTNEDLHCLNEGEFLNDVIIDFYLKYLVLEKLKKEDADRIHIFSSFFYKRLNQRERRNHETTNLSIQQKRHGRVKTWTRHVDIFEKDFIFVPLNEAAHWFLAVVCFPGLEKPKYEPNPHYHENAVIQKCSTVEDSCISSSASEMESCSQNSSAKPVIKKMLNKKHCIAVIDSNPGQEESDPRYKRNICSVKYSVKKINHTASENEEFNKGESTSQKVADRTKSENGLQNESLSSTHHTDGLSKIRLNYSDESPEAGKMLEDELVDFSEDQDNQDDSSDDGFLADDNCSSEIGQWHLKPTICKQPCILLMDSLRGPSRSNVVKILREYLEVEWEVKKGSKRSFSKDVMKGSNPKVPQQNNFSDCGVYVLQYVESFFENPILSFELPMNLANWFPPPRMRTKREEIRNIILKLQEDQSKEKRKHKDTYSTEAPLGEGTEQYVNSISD

Broadly, the EC50 is the concentration needed to bring the measured effect to its halfway point. With `NCc1ccc(OC(=O)Oc2ccc(Cl)cc2)cc1`, the inhibition entry (in test [1]; in the test with Ficin (Ficus carica); at Papain (Carica papaya); in test [8]) was “inactive” throughout. Further, the T1/2 in the test listed under Homo sapiens [2] was greater than 6 h. Further, the EC50 in [3] is less than 50 µM; in test [5], 30 µM; in test [6] it was 50 µM. Also, the inhibition result (in test [4]; in the test with K562) was “Active” throughout. For the same compound, the K worked out at 13 M⁻¹ s⁻¹ in test [7] and 18 M⁻¹ s⁻¹ in test [9].

Regarding `NCc1ccc(O)cc1`, the outcome in the test with MCF7 was inactive.

Regarding `NCc1ccc(OC(=O)Oc2ccccc2)cc1`, the EC50 in test [5] came to 210 µM; in test [6], 250 µM. Further, in the test filed under Homo sapiens [10], the T1/2 is greater than 0.5 h.

Regarding `Cc1ccc(/C=C2\CNC/C(=C\c3ccc(C)cc3)C2=O)cc1`, the inhibition entry in the test filed under Homo sapiens [11] was “Active”.

For the compound `CC(C)C[C@H](NC(=O)[C@H](Cc1ccccc1)NC(=O)c1cnccn1)B(O)O`, the inhibition entry in the test listed under Homo sapiens [12] was “inactive”.

In the case of `CC(C)(C)CNCc1ccc(OC(=O)Oc2ccc3ccccc3c2)cc1`, in test [5], the EC50 amounted to 30 µM. In addition, the K in test [7] turned out to be 21 M⁻¹ s⁻¹. The K entry in [9] is “inactive”.

Consider `NCc1ccc(OC(=O)Cc2ccccc2)cc1`, for which the EC50 in [5] was greater than 150 µM.

As to `O=C1/C(=C/c2ccc([N+](=O)[O-])cc2)CS(=O)(=O)C/C1=C\c1ccc([N+](=O)[O-])cc1`, the inhibition entry in the test listed under Homo sapiens [13] was “Active”.

`COc1ccc(OC(=O)Oc2cccc(OC)c2)cc1`: the half-maximal effective concentration (EC50) in test [5] was greater than 150 µM.

For the compound `Cc1cc(C(=O)CN2CCCC2)c(C)n1-c1ccc(F)cc1`, the inhibition result in the test filed under Homo sapiens [14] is “Active”.

Consider `Cc1ccc(OC(=O)Oc2cccc(C)c2)cc1`, for which the concentration for a half-maximal effect (EC50) in test [5] was greater than 150 µM.

Turning to `CC(C)(C)OC(=O)NCc1ccc(OC(=O)Oc2ccc(Cl)cc2)cc1`, the EC50 in test [5] is greater than 150 µM.

On to `O=C(Oc1ccccc1)Oc1ccc(CNCc2ccc(Cl)cc2)cc1`, for which, in test [5], the EC50 was found to be 300 µM.

For the compound `NCc1ccc(CC(=O)Oc2ccccc2)cc1`, the EC50 in test [5] was greater than 150 µM.

Take `CC(C)(C)OC(=O)NCc1ccc(OC(=O)Oc2ccc3ccccc3c2)cc1`: the EC50 in test [5] is greater than 150 µM.

Turning to `O=C(Oc1ccccc1)Oc1ccccc1`, the EC50 in [5] was greater than 150 µM.

`NCc1ccc(OC(=O)Oc2ccccc2Cl)cc1`: in test [5], the EC50 is 60 µM.

Take `NCc1ccc(OC(=O)Oc2cccc3ccccc23)cc1`: the inhibition entry (with Ficin (Ficus carica); at Papain (Carica papaya); in [8]) was “inactive” throughout. In addition, the results for the EC50 in [3] and in test [5] were less than 50 µM and 40 µM, respectively. For the same compound, the inhibition result (in [4]; in the test with K562) was “Active” each time. The K result in [7] was “inactive”. Also, the K in test [9] stood at 17 M⁻¹ s⁻¹.

Consider `Cc1ccc(OC(=O)Oc2ccc(CN)cc2)cc1`, for which, in test [5], the EC50 is 250 µM.

Take `S=C=NCCc1ccccc1`: in test [15], the K was found to be 150 M⁻¹ s⁻¹.

As to `C=CC(=O)N1C/C(=C\c2ccc([N+](=O)[O-])cc2)C(=O)/C(=C/c2ccc([N+](=O)[O-])cc2)C1`, the K in [9] was 140 M⁻¹ s⁻¹.

`NCc1ccc(OC(=O)Nc2ccccc2)cc1`: the EC50 in test [5] is greater than 150 µM.

In the case of `COc1ccc(OC(=O)Oc2ccc(CN)cc2)cc1`, in test [5], the concentration for a half-maximal effect (EC50) came out at 260 µM.

As to `CCC[C@H](NC(=O)/C(C#N)=C/c1cccc(Br)n1)c1ccccc1`, the K in test [7] was 66 M⁻¹ s⁻¹; in test [9], 50 M⁻¹ s⁻¹.

As for `NCc1ccc(NC(=O)Oc2ccccc2)cc1`, in test [5], the EC50 is greater than 150 µM.

`N#CSc1cc(SC#N)c(N)nc1N`: the K in test [9] was found to be 90 M⁻¹ s⁻¹.

As for `NCc1ccc(OC(=O)Oc2ccc(F)cc2)cc1`, in test [5], the EC50 is 300 µM.

As for `CC(C)COC(=O)Oc1ccc(CN)cc1`, the half-maximal effective concentration (EC50) in test [5] is greater than 500 µM.

For the compound `Oc1ccc2ccccc2c1`, in the test on MCF7, the result was inactive.

Consider `NCc1ccc(OC(=O)Oc2ccc(Br)cc2)cc1`, for which the inhibition entry (in test [1]; with Ficin (Ficus carica); at Papain (Carica papaya); in test [8]) was “inactive” in each case. The EC50 in [3] is less than 50 µM; in [5], 30 µM; in [6] it was 40 µM. For the same compound, the inhibition entry (in test [4]; in the test on K562) was “Active” throughout. Besides, the K in test [7] stood at 8 M⁻¹ s⁻¹; in test [9], 6 M⁻¹ s⁻¹.

As for `CC(C)(C)OC(=O)NCc1ccc(OC(=O)Oc2ccccc2)cc1`, the EC50 in test [5] was greater than 150 µM.

In the case of `CC(C)CNCc1ccc(OC(=O)Oc2ccc3ccccc3c2)cc1`, the EC50 in test [5] amounted to 70 µM.
